# Source: ChEMBL document CHEMBL4513216, “Probing the Open Global Health Chemical Diversity Library for Multistage-Active Starting Points for Next-Generation Antimalarials” (ACS Infect Dis, 2020)
# Assay: Toxicity liver stage against HepG2, at 10uM
# Format: cell-based
# Parameters: test concentration 10 uM, cell line HepG2-A16-CD81EGFP
# Conditions: human, HepG2-A16-CD81EGFP cells; read-out: INHIBITION
# How it was run: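 Uninfected HepG2-A16-CD81EGFP cells, 3 × 10^3 per well, 1536-well, plated on prespotted compound at 10 μM final, parasite-free screening media added to match infected plates; puromycin 10 μM positive, DMSO 0.5% negative; run in parallel with 48 h PbLuc assay at 37 °C, 5% CO2; viability by CellTiter-Glo luminescence, normalized to controls.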
row,SMILES,cytotoxicity at 10 µM [%]
1,Cc1ccc(NC(=O)Cn2ccc3c(=O)n(C)ccc32)cc1F,-2.74
2,CCOC(=O)[C@@H]1[C@@H](c2ccccc2)CN2CCN(C(=O)C3CC3)C[C@H]12,-0.973
3,O=C(O)CCNC(=O)N1CCc2c([nH]c3ccc(Cl)cc23)C1,11.9
4,O=c1nc(SCc2cccnc2)c2c(n1CCO)CCCC2,8.97
5,COC(C)(CNS(=O)(=O)c1cccnc1)c1ccccc1F (stereo not given),-0.403
6,COCCN1C[C@@H]2CN(C(=O)CC3CC3)C[C@@H]2C1=O,7.8
7,C[C@@H]1C[C@H]2CN(C(=O)C3=CCCC3)C[C@H]2O1,0.199
8,O=C(NCCc1ccccn1)[C@@]12CCO[C@@H]1CCN(CC1CC1)C2,5.79
9,CCS(=O)(=O)N1Cc2c(Cn3cccc3)nn(C(C)C)c2C1,13.6
10,CCOCC1CC2(CCN(C(=O)C3CCSCC3)CC2)CO1 (stereo not given),2.5
11,OCCN1CCOC2(CCCN(c3ncccn3)C2)C1 (stereo not given),9.55
12,COCC(=O)N1C[C@@H]2COC[C@]2(COC)C1,5.44
13,CCOC[C@H]1CC[C@H]2[C@H](CCN2S(=O)(=O)Cc2ccccc2)O1,8.61
14,CC(C)CCN1N=C(C(=O)N2CCCCCC2)S(=O)(=O)c2ccccc21,11.8
15,CCOc1cccc(CNc2ccccc2C(F)(F)F)c1O,-4.17
16,COc1ccccc1OCC(=O)NCC(O)(c1ccccc1)C1CC1 (stereo not given),-16.1
17,CC(C)(C)C(=O)NCCn1ccc(-c2ccncc2)n1,-26.7
18,Cc1noc(C2CCC3(CCN(C(=O)c4c(C)noc4C)CC3)O2)n1 (stereo not given),-10.6
19,O=C1CCCN1Cc1ncn2c1CN(C(=O)c1cccc(F)c1)CCC2,-12.1
20,Cc1nn(Cc2ccc(C(=O)NCCCN3CCOCC3)o2)c(C)c1Cl,-5.47
21,CCCn1c(N2CCCC(C)C2)nc2c(C)nn(C)c2c1=O (stereo not given),13.4
22,COc1c(C)cnc(CNCC(C)C)c1C,-0.135

row,SMILES,cytotoxicity at 10 µM [%]
1,CC(C)c1cc(C(=O)NCCc2nc(-c3cccnc3)n[nH]2)[nH]n1,8.02
2,Cc1noc(C)c1CC(=O)N[C@@H]1CC[C@@H](Oc2ccccc2)[C@@H]1O,2.04
3,Cc1ccccc1CC(=O)NCc1cnc(CC2CCN(C)CC2)cn1,-1.25
4,OCc1cc(C2CCCN2c2ncccn2)n[nH]1 (stereo not given),8.32
5,CNC(=O)C1(Cc2cc(C(C)C)no2)CCN(Cc2ccccn2)C1 (stereo not given),6.24
6,COCC(=O)N1C[C@@H](O)[C@H](N2CCN(c3ccccc3)CC2)C1,2.7
7,CCCn1nccc1-c1cc(C2CCN(C(C)=O)CC2)ccn1,-1.68
8,CC(=O)NC(=O)C1(CCCc2ccncc2)CCN1 (stereo not given),-24.5
9,O=C(NC(Cc1ccsc1)c1nccs1)C1CC1 (stereo not given),-28.3
10,CCn1nc2c(cc1=O)CN(CC1CCCCO1)CC2 (stereo not given),-2.94
11,Cc1cc(C)n(CC(C)NC(=O)C(C)(C)c2ccccc2F)n1 (stereo not given),-2.58
12,CCc1noc(C)c1C(=O)NCCCC(CC)(CC)C1OCCO1,-10.1
13,O=C(CCS(=O)(=O)C1CCCC1)N1CCC(O)(C(F)(F)F)C1 (stereo not given),18.9
14,O=C(CNC(=O)Nc1c(F)cccc1Oc1ccccc1)NC1CC1,6.45
15,CC(=O)N1CCC(C(=O)NCCc2c[nH]c3cc(C)ccc23)CC1,18.1
16,Cc1ncc2c(n1)CN(Cc1nc(-c3ccco3)oc1C)CC2,2.2
17,OCCC1(NCc2ccc(-n3cccn3)cc2)CCOCC1,-146
18,NC(=O)CC1CCN(c2cncc(OCc3ccccc3)n2)CC1,8.84
19,CN(C)c1nc(CNC(=O)Nc2cccc([S+](C)[O-])c2)cs1 (stereo not given),-5.27
20,O=S(=O)(NC1CCN(CC(F)(F)F)C1)c1cc(F)cc(F)c1 (stereo not given),-5.18
21,O=C(NCC1CCOC1)c1cc(-c2ccc(Cl)cc2)n[nH]1 (stereo not given),-14
22,COC(=O)C(CNC(=O)Nc1cn[nH]c1)Cc1cccc(C)c1 (stereo not given),1.37

row,SMILES,cytotoxicity at 10 µM [%]
1,Cc1ccc(N(CCC#N)C(=O)CCc2cccnc2)cc1C,-7.68
2,CN(CCC#N)C(=O)Cn1cnc2c(Br)cccc2c1=O,-1.6
3,Cc1noc(CCCNC(=O)CNC(=O)c2cc3ccccc3[nH]2)n1,4.81
4,CC(C(=O)N1CCN(CCOc2ccccc2)CC1)n1cncn1 (stereo not given),-4.88
5,Cc1n[nH]c(C)c1CNC(=O)NC1CCCCC1,1.91
6,c1cc(CCN2CCC(c3n[nH]c(C4CC4)n3)CC2)ccn1,3.39
7,Cc1cn2c(CN(C)C(=O)c3cnc(N)c(Cl)c3)c(C)nc2s1,-8.46
8,Cc1cccc(C(=O)NCc2ccc(OCCN(C)C)cc2)c1C,1.52
9,Cc1nc(CCNc2ccc(-c3nc(C)c(C)c(=O)[nH]3)cn2)cs1,2.07
10,COc1cc(Nc2c(C#N)c(=O)n(C)c(=O)n2C)cc(OC)c1,-3.65
11,COc1ncccc1NC(=O)NCC1CC1,-2.45
12,COc1cccc(NC(=O)Cc2c(C)nc3c(c2C)c(=O)[nH]n3C)c1,5.05
13,CCS(=O)(=O)c1ccc(N2CCC(N)CC2)cc1,-6.44
14,O=C(O)c1ccc(S(=O)(=O)Nc2c(F)cccc2-n2cccn2)cc1,-8.8
15,Cc1cc(C(=O)Nc2cnn(CC(=O)NC3CCCC3)c2)c(C)s1,3.07
16,Cc1cc(CC(=O)NC(C)c2ccc(OCC3CC3)c(F)c2)n[nH]1 (stereo not given),4.75
17,CCOC(=O)C(C)Nc1cccc(COCc2ccco2)c1 (stereo not given),2.1
18,CCOc1cccc(COC(=O)c2ccc(F)cn2)n1,0.296
19,CC(c1nc(C2CC2)no1)N(C)Cc1ccc2c(c1)OCCO2 (stereo not given),0.611
20,CN(C)C(=O)CN1CCN(C(=O)C2CSc3ccccc3O2)CC1 (stereo not given),1.84
21,CN(C)c1ccc(C(=O)NCc2ccc(N3CCOCC3)cc2)cn1,6.03
22,CC(c1ccc(Br)cc1)N1CCCN(C(N)=O)CC1 (stereo not given),2.1

row,SMILES,cytotoxicity at 10 µM [%]
1,O=C1COc2cccc(OCc3ccccn3)c2N1,2.2
2,O=S(=O)(NCCc1c[nH]c2cc(F)ccc12)C1CCOC1 (stereo not given),8.57
3,CCCn1nc(-c2nc(Cc3ccc(OC)cc3)no2)ccc1=O,0.0197
4,Cc1cc(F)ccc1S(=O)(=O)N1CCN(C)Cc2ccccc21,4.06
5,O=C(CN1CCCNC1=O)Nc1ccccc1C(=O)C1CCCC1,9.83
6,O=C(CCn1ccccc1=O)Nc1ccc(F)c(Cl)c1,13.1
7,CCCSCC(=O)Nc1ncn(CC(=O)NCc2ccccc2)n1,19.2
8,Cc1cc(NC(=O)Cn2cc(C#N)c(=O)c3cc(Br)ccc32)no1,16.5
9,O=C(C1CC=CC1)N1Cc2nccn2CC(CN2CCCC2)C1 (stereo not given),-86.5
10,Cc1cccc(C(=O)N2CCc3c(COCC4CC4)cncc3C2)n1,-80.1
11,CCO[C@@H]1CCN(C(=O)N(C)C)[C@@H]1Cc1cnn(C)c1,-73.4
12,COCCC1(CO)CCCN(Cc2ccc(C(F)(F)F)cc2)C1 (stereo not given),-153
13,c1ccc(Cc2noc(CCNC3CCOC4(CCOCC4)C3)n2)cc1 (stereo not given),-0.872
14,CS(=O)(=O)c1ncc(CN2CCN3CCCC3C2)n1CC1CCCCC1 (stereo not given),-4.9
15,CS(=O)(=O)NCC(=O)NCc1cccnc1-n1cnc2ccccc21,0.324
16,CN1CCN(C[C@@H]2CN(C(=O)CCc3cn[nH]c3)C[C@@H]2CO)CC1,-0.973
17,Cc1nc(N)sc1C(=O)N[C@H]1CN(CCO)C[C@@H]1C1CC1,1.81
18,COc1c(F)ccc(C(=O)N2CC[C@H](CO)[C@@H](O)C2)c1F,-3.85
19,Cc1cc2n(n1)CCN(c1nc(N)nc3c1CCNCC3)C2,7.04
20,O=C(NCC(F)(F)F)c1coc(COc2cccc(F)c2)n1,-148
21,CCc1nc2c(c(NCc3cc(-c4cccnc4)no3)n1)CCNCC2,0.811
22,CNc1nc(N2CCN(C3CCCCC3)C(CCO)C2)nc2c1CCC2 (stereo not given),-6.86

row,SMILES,cytotoxicity at 10 µM [%]
1,OC[C@H]1CN(Cc2c(Cl)cccc2Cl)C[C@H]1CN1CCCCC1,-140
2,CN(CCO)Cc1nnc(C2CCN(C(=O)c3cc[nH]c3)CC2)n1C,1.37
3,Cc1ncsc1CN(Cc1ccccc1)Cc1ccncc1,-4.45
4,CCN(Cc1cc(F)ccc1Cl)C1CCS(=O)(=O)C1 (stereo not given),5.29
5,CC(C)c1nccn1CCCNC(=O)c1ccc(-c2cncnc2)nc1,16.1
6,COc1ccc(C(=O)N2CCCC2c2noc(C(C)C)n2)nn1 (stereo not given),-4.01
7,CCC1c2ccsc2CCN1C(=O)NCc1cc(C)on1 (stereo not given),-10.2
8,CC(C)c1n[nH]c(C2CN(C(=O)c3cccc4cn[nH]c34)CCO2)n1 (stereo not given),-5.31
9,CC(C)N1CC(C(=O)NCCOc2ccc3c(c2)OCO3)CC1=O (stereo not given),-6.51
10,CCC1c2ccsc2CCN1C(=O)NCCNc1ncccn1 (stereo not given),-13.6
11,CN(CC1COc2ccccc2O1)C(=O)NCCCn1ccnc1 (stereo not given),-5.54
12,O=C(NCCCn1ccnc1)N1CCN(c2cccs2)CC1,-2.53
13,O=C(NCc1ccco1)[C@@H]1CC[C@@H]2[C@@H](CCN2CC2CC2)O1,-4.48
14,CN(C)C(=O)COC1COC2(CCN(CC3CCOCC3)CC2)C1 (stereo not given),-113
15,CC1c2ncc(COCC3CCOCC3)n2CCN1Cc1cccnc1 (stereo not given),5.95
16,CC(=O)N1[C@H](CN(C)C)C[C@@H]2CN(C(=O)c3occc3C)CC[C@@H]21,0.847
17,CCN1CCC2(C=C(C(=O)NC3CC3)c3ccccc32)CC1,6.2
18,Cc1ccc(CN2CC[C@@H](N3CCOCC3)[C@@H]2Cc2cccnc2)o1,9.55
19,O=C1CO[C@@H]2CN(Cc3cccnc3)C[C@H]2N1Cc1ccncc1,-77.6
20,Cn1ccc(C(=O)NC2CCC23CCN(CC2CCOCC2)CC3)c1 (stereo not given),-149
21,Cc1noc(C)c1CN1C(=O)[C@@H]2CC[C@H]1CN(Cc1nccs1)C2,-0.626
22,COc1cc(O)cc2c1C(=O)CC(c1ccc(O)cc1)O2 (stereo not given),-3.07
